Measured values taken from ChEMBL document CHEMBL4732237, “Discovery of 4-alkoxy-2-aryl-6,7-dimethoxyquinolines as a new class of topoisomerase I inhibitors endowed with potent in vitro anticancer activity” (2021).

Experiments:
Assay type in all cases: functional
U-251 = test: Growth inhibition of human U-251 cells incubated for 48 hrs by sulforhodamine B assay
Method in brief: (§1)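 NCI five-dose assay, with drug stocks in DMSO diluted in medium to five concentrations (10-fold or ½-log series). Cells in RPMI 1640/5% FBS were pre-incubated 24 h, and time-zero plates were TCA-fixed at drug addition. After 48 h at 37 °C, cells were TCA-fixed, SRB-stained and read at 515 nm. GI50 is from [(Ti-Tz)/(C-Tz)]×100 = 50, TGI from Ti = Tz, and LC50 from [(Ti-Tz)/Tz]×100 = -50.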

UACC-62 [1] = test: Growth inhibition of human UACC-62 cells incubated for 48 hrs by sulforhodamine B assay; method in brief: as §1
SK-MEL-5 = test: Growth inhibition of human SK-MEL-5 cells incubated for 48 hrs by sulforhodamine B assay
Method in brief: (§2)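 NCI five-dose screen (0.01–100 µM; five concentrations plus control). Cells grown in RPMI 1640/5% FBS/2 mM L-glutamine and preincubated 24 h, with time-zero plates TCA-fixed. Drug exposure 48 h at 37 °C, followed by SRB protein staining and reading at 515 nm. GI50 is the concentration at [(Ti-Tz)/(C-Tz)]×100 = 50.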

LOX IMVI [2] = test: Growth inhibition of human LOX IMVI cells incubated for 48 hrs by sulforhodamine B assay
Method in brief: (§3)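 NCI five-dose screen covering 0.01–100 µM, prepared as 10-fold or ½-log dilutions from DMSO stock. Cells in RPMI 1640 with 5% FBS were exposed for 48 h at 37 °C after 24 h preincubation. Adherent cells were fixed with TCA (final 10%) and suspension cells were settled before fixing. Stain was SRB, read at 515 nm. GI50 = 50% reduction in net protein increase versus control, with Tz taken at drug addition.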

OVCAR-8 [3] = test: Growth inhibition of human OVCAR-8 cells incubated for 48 hrs by sulforhodamine B assay; method in brief: as §2
EKVX = test: Growth inhibition of human EKVX cells incubated for 48 hrs by sulforhodamine B assay; method in brief: as §3
786-0 = test: Growth inhibition of human 786-0 cells incubated for 48 hrs by sulforhodamine B assay; method in brief: as §3
MDA-MB-231 = test: Growth inhibition of human MDA-MB-231 cells incubated for 48 hrs by sulforhodamine B assay; method in brief: as §3
SNB-75 [4] = test: Growth inhibition of human SNB-75 cells incubated for 48 hrs by sulforhodamine B assay; method in brief: as §2
HOP-62 = test: Growth inhibition of human HOP-62 cells incubated for 48 hrs by sulforhodamine B assay; method in brief: as §3
NCI-H460 = test: Growth inhibition of human NCI-H460 cells incubated for 48 hrs by sulforhodamine B assay; method in brief: as §2
SN12C = test: Growth inhibition of human SN12C cells incubated for 48 hrs by sulforhodamine B assay; method in brief: as §2
HCT-15 = test: Growth inhibition of human HCT-15 cells incubated for 48 hrs by sulforhodamine B assay; method in brief: as §3
SR [5] = test: Growth inhibition of human SR cells incubated for 48 hrs by sulforhodamine B assay; method in brief: as §2
HCT-116 = test: Growth inhibition of human HCT-116 cells incubated for 48 hrs by sulforhodamine B assay; method in brief: as §3
SK-MEL-28 = test: Growth inhibition of human SK-MEL-28 cells incubated for 48 hrs by sulforhodamine B assay; method in brief: as §2
NCI-H23 = test: Growth inhibition of human NCI-H23 cells incubated for 48 hrs by sulforhodamine B assay; method in brief: as §2
MCF7 = test: Growth inhibition of human MCF7 cells incubated for 48 hrs by sulforhodamine B assay; method in brief: as §3
Malme-3M = test: Growth inhibition of human Malme-3M cells incubated for 48 hrs by sulforhodamine B assay; method in brief: as §2
NCI-H322M = test: Growth inhibition of human NCI-H322M cells incubated for 48 hrs by sulforhodamine B assay; method in brief: as §2
TK-10 = test: Growth inhibition of human TK-10 cells at 10 uM incubated for 48 hrs by sulforhodamine B assay relative to control; details: read-out: GI
Method in brief: (§4)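 NCI one-dose screen across a 59-line panel. Cells were grown in RPMI 1640 with 5% FBS and 2 mM L-glutamine, plated and pre-incubated 24 h, then exposed to drug for 48 h at 37 °C, 5% CO2. Adherent cells were fixed with cold TCA (10% final), stained with 0.4% SRB in 1% acetic acid and read at 515 nm. Result is percent growth relative to no-drug control and time-zero cell count.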

LOX IMVI [6] = test: Growth inhibition of human LOX IMVI cells at 10 uM incubated for 48 hrs by sulforhodamine B assay relative to control; details: read-out: GI
Method in brief: (§5)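 NCI-60 single-dose screen. Cells were grown in RPMI 1640 with 5% FBS and 2 mM L-glutamine and plated 24 h before drug addition. Compound was added at one concentration in DMSO-derived medium and incubated for 48 h at 37 °C in 5% CO2. Read-out was SRB protein stain at 515 nm. Result is percent growth versus the no-drug control and the time-zero cell count; values below 0 indicate lethality.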

K562 = test: Growth inhibition of human K562 cells at 10 uM incubated for 48 hrs by sulforhodamine B assay relative to control; details: read-out: GI; method in brief: as §5
UO-31 = test: Growth inhibition of human UO-31 cells at 10 uM incubated for 48 hrs by sulforhodamine B assay relative to control; details: read-out: GI; method in brief: as §4
SF-295 = test: Growth inhibition of human SF-295 cells at 10 uM incubated for 48 hrs by sulforhodamine B assay relative to control; details: read-out: GI
Method in brief: (§6)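 NCI one-dose screen. Cells grown in RPMI 1640 with 5% FBS and 2 mM L-glutamine, plated and incubated 24 h at 37 °C, 5% CO2. DMSO-dissolved drug added, then 48 h further incubation. Adherent cells fixed with cold TCA, suspension cells fixed after settling. Stained with 0.4% SRB, absorbance read at 515 nm. Reported as percent growth relative to no-drug control and time-zero cell number.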

SNB-75 [7] = test: Growth inhibition of human SNB-75 cells at 10 uM incubated for 48 hrs by sulforhodamine B assay relative to control; details: read-out: GI; method in brief: as §6
SR [8] = test: Growth inhibition of human SR cells at 10 uM incubated for 48 hrs by sulforhodamine B assay relative to control; details: read-out: GI; method in brief: as §6
OVCAR-8 [9] = test: Growth inhibition of human OVCAR-8 cells at 10 uM incubated for 48 hrs by sulforhodamine B assay relative to control; details: read-out: GI; method in brief: as §6
OVCAR-3 = test: Growth inhibition of human OVCAR-3 cells at 10 uM incubated for 48 hrs by sulforhodamine B assay relative to control; details: read-out: GI; method in brief: as §6
RXF 393 = test: Growth inhibition of human RXF 393 cells at 10 uM incubated for 48 hrs by sulforhodamine B assay relative to control; details: read-out: GI; method in brief: as §6
SK-OV-3 = test: Growth inhibition of human SK-OV-3 cells at 10 uM incubated for 48 hrs by sulforhodamine B assay relative to control; details: read-out: GI; method in brief: as §6
UACC-62 [10] = test: Growth inhibition of human UACC-62 cells at 10 uM incubated for 48 hrs by sulforhodamine B assay relative to control; details: read-out: GI; method in brief: as §4
OVCAR-5 = test: Growth inhibition of human OVCAR-5 cells at 10 uM incubated for 48 hrs by sulforhodamine B assay relative to control; details: read-out: GI; method in brief: as §6
M14 = test: Growth inhibition of human M14 cells at 10 uM incubated for 48 hrs by sulforhodamine B assay relative to control; details: read-out: GI; method in brief: as §5

SMILES	GI50 (U-251) [nM]	GI50 (UACC-62 [1]) [nM]	GI50 (SK-MEL-5) [nM]	GI50 (LOX IMVI [2]) [nM]	TGI (LOX IMVI [2]) [nM]	GI50 (OVCAR-8 [3]) [nM]	GI50 (EKVX) [nM]	GI50 (786-0) [nM]	GI50 (MDA-MB-231) [nM]	GI50 (SNB-75 [4]) [nM]	GI50 (HOP-62) [nM]	GI50 (NCI-H460) [nM]	GI50 (SN12C) [nM]	GI50 (HCT-15) [nM]	GI50 (SR [5]) [nM]	GI50 (HCT-116) [nM]	GI50 (SK-MEL-28) [nM]	GI50 (MCF7) [nM]	GI50 (Malme-3M) [nM]	GI50 (NCI-H322M) [µM]	further results
COc1cc2nc(-c3ccc(C(F)(F)F)cc3)cc(OCCCN3CCOCC3)c2cc1OC	1400	628	288	141	324	1950	1610	1760	498	2460	1670	639	675	520	242	583	1440	1550	1380	10.5	GI50 (NCI-H23): 2360 nM
COc1cc2nc(-c3ccc(Cl)cc3)cc(OCCCN3CCC(O)CC3)c2cc1OC	2810	1900	1270	227	589	2000	1330	3310	665	1760	1980	955	1260	763	373	1440	1490	1600	1890	3.22	inhibition of growth at 10 µM (TK-10): 62%; inhibition of growth at 10 µM (LOX IMVI [6]): 62%; inhibition of growth at 10 µM (K562): 62%; inhibition of growth at 10 µM (UO-31): 62%; inhibition of growth at 10 µM (SF-295): 62%; inhibition of growth at 10 µM (SNB-75 [7]): 62%; inhibition of growth at 10 µM (SR [8]): 62%; inhibition of growth at 10 µM (OVCAR-8 [9]): 62%; inhibition of growth at 10 µM (OVCAR-3): 62%; inhibition of growth at 10 µM (RXF 393): 62%; inhibition of growth at 10 µM (SK-OV-3): 62%; inhibition of growth at 10 µM (UACC-62 [10]): 62%; inhibition of growth at 10 µM (OVCAR-5): 62%; GI50 (NCI-H23): 2830 nM; inhibition of growth at 10 µM (M14): 62%
COc1cc2nc(-c3ccc(C(F)(F)F)cc3)cc(OCCCN3CCC(O)CC3)c2cc1OC	2120	2610	1430	190	447	1660	1030	4720	919	2580	1800	835	1440	667	274	671	2380	2570	2650	10.2	GI50 (NCI-H23): 6160 nM
COc1cc2nc(-c3ccc(C(F)(F)F)cc3)cc(OCCCN3CCCC3)c2cc1OC	1050	1380	247	116	275	806	982	2130	565	1850	1030	528	673	416	133	456	1200	976	1010	6.77	TGI (SK-MEL-5): 645 nM; GI50 (NCI-H23): 1910 nM
COc1cc2nc(-c3ccc(Cl)cc3)cc(OCCCN3CCCCC3)c2cc1OC	1890	1940	1100	189	435	1770	1470	2620	666	1980	2370	842	946	604	373	828	1450	1560	1740	4.42	inhibition of growth at 10 µM (TK-10): 62%; inhibition of growth at 10 µM (LOX IMVI [6]): 62%; inhibition of growth at 10 µM (K562): 62%; inhibition of growth at 10 µM (UO-31): 62%; inhibition of growth at 10 µM (SF-295): 62%; inhibition of growth at 10 µM (SNB-75 [7]): 62%; inhibition of growth at 10 µM (SR [8]): 62%; inhibition of growth at 10 µM (OVCAR-8 [9]): 62%; inhibition of growth at 10 µM (OVCAR-3): 62%; inhibition of growth at 10 µM (RXF 393): 62%; inhibition of growth at 10 µM (SK-OV-3): 62%; inhibition of growth at 10 µM (UACC-62 [10]): 62%; inhibition of growth at 10 µM (OVCAR-5): 62%; GI50 (NCI-H23): 2950 nM; inhibition of growth at 10 µM (M14): 62%
COc1cc2nc(-c3ccc(C(F)(F)F)cc3)cc(OCCCN3CCCCC3)c2cc1OC	1100	1820	325	162	355	734	803	2170	536	1960	947	595	668	399	193	429	1260	1160	1260	8.7	TGI (SK-MEL-5): 1200 nM; GI50 (NCI-H23): 1910 nM
COc1cc2nc(-c3ccc(Cl)cc3)cc(OCCCN3CCOCC3)c2cc1OC	1920	2260	832	217	592	2150	1730	1940	1010	2060	1980	958	1300	754	414	1590	1520	2490	2010	> 100	inhibition of growth at 10 µM (TK-10): 62%; inhibition of growth at 10 µM (LOX IMVI [6]): 62%; inhibition of growth at 10 µM (K562): 62%; inhibition of growth at 10 µM (UO-31): 62%; inhibition of growth at 10 µM (SF-295): 62%; inhibition of growth at 10 µM (SNB-75 [7]): 62%; inhibition of growth at 10 µM (SR [8]): 62%; inhibition of growth at 10 µM (OVCAR-8 [9]): 62%; inhibition of growth at 10 µM (OVCAR-3): 62%; inhibition of growth at 10 µM (RXF 393): 62%; inhibition of growth at 10 µM (SK-OV-3): 62%; inhibition of growth at 10 µM (UACC-62 [10]): 62%; inhibition of growth at 10 µM (OVCAR-5): 62%; inhibition of growth at 10 µM (M14): 62%
